According to ChEMBL document CHEMBL3352597, “Heck products of parthenolide and melampomagnolide-B as anticancer modulators that modify cell cycle progression” (Eur J Med Chem, 2014):
The source made the active and inactive calls. No cut-off for these calls is given here.

Tested on: Oocyte
Experiment: Induction of immature stage VI Xenopus oocyte maturation assessed as stimulation of progesterone-mediated maturation measured as germinal vesicle (nuclear) breakdown at 100 uM after overnight incubation
Assay type: functional, cell-based
How it was run: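 Oocytes (20 per well) pre-treated overnight with compound (100 μM final, DMSO) or DMSO vehicle, then stimulated with 2 μg/ml progesterone. GVBD (animal-pole white spot) scored at the time 50% of DMSO controls reach GVBD. Rate relative to control: 1.0 means no difference, above 1.0 acceleration, below 1.0 delay, 0.0 no maturation. Differences over 20% followed up.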

## C[C@@]12CC/C=C(/CO)CC[C@@H]3/C(=C\c4cccc(C(F)(F)F)c4)C(=O)O[C@@H]3[C@@H]1O2
  Activity: Active
